Columns and labels:
[1] = target: Interferon-induced, double-stranded RNA-activated protein kinase (Homo sapiens) (UniProt P19525); test: Inhibition of PKR Lys2 labeling site in human Huh-7 cell lysate at 1 uM by KiNativ Profiling analysis relative to control; format: subcellular
[2] = target: Serine/threonine-protein kinase ATR (Homo sapiens) (UniProt Q13535); test: Inhibition of ATR ATP labeling site in human Huh-7 cell lysate at 1 uM by KiNativ Profiling analysis relative to control; format: subcellular
[3] = target: T1, Serine/threonine-protein kinase TAO3 (Homo sapiens) (UniProt Q9H2K8); test: Inhibition of TAO3 Lys2 labeling site in human Huh-7 cells at 1 uM by KiNativ Profiling analysis relative to control; format: cell-based
T1 sequence (whole entry): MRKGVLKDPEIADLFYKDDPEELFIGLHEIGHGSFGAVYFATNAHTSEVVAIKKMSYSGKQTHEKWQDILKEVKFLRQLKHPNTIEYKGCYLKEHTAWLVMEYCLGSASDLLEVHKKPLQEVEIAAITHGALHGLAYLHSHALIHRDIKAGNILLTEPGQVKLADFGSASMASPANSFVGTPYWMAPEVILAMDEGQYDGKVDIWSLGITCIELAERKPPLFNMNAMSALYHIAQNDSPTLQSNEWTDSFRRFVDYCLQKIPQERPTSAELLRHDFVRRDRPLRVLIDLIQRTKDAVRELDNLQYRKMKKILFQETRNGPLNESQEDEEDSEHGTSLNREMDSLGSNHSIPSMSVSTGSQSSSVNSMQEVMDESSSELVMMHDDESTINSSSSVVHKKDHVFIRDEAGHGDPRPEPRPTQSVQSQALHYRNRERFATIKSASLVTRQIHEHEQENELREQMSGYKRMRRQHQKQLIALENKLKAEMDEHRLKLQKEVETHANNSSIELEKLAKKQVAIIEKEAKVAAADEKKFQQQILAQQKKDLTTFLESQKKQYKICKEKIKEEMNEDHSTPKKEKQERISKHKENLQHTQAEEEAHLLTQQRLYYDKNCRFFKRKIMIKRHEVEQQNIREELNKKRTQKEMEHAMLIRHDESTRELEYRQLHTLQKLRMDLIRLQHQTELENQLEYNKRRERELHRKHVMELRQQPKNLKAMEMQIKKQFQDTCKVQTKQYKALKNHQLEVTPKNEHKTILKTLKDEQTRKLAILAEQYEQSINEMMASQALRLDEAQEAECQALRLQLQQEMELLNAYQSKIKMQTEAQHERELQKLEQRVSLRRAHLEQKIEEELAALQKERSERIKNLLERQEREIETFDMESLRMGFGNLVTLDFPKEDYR

[4] = target: T2, Scaffold protein ILK (Homo sapiens) (UniProt Q13418); test: Inhibition of ILK Protein Kinase Domain labeling site in human Huh-7 cells at 1 uM by KiNativ Profiling analysis relative to control; format: cell-based
T2 sequence (whole entry): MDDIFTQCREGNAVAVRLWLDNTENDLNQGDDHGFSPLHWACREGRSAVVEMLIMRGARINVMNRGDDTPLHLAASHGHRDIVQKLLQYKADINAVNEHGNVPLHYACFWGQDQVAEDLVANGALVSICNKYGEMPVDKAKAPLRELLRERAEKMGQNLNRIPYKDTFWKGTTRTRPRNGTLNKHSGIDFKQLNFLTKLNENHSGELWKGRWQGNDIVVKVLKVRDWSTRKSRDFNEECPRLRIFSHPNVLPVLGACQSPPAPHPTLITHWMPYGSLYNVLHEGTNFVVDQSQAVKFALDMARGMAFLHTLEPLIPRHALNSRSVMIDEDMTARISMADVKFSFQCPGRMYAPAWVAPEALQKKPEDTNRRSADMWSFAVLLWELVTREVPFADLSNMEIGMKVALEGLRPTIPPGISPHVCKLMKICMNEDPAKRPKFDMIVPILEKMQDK

[5] = target: MAST1/MAST2 (Homo sapiens) (UniProt Q9Y2H9+Q6P0Q8); test: Inhibition of MAST1/2 K2 labeling site in human Huh-7 cells at 1 uM by KiNativ Profiling analysis relative to control; format: cell-based
[6] = target: T3, Inhibitor of nuclear factor kappa-B kinase subunit epsilon (Homo sapiens) (UniProt Q14164); test: Inhibition of IKK-epsilon (unknown origin) at 1 uM by Ambit Kinomescan binding assay relative to control; values are per cent of control
T3 sequence (whole entry): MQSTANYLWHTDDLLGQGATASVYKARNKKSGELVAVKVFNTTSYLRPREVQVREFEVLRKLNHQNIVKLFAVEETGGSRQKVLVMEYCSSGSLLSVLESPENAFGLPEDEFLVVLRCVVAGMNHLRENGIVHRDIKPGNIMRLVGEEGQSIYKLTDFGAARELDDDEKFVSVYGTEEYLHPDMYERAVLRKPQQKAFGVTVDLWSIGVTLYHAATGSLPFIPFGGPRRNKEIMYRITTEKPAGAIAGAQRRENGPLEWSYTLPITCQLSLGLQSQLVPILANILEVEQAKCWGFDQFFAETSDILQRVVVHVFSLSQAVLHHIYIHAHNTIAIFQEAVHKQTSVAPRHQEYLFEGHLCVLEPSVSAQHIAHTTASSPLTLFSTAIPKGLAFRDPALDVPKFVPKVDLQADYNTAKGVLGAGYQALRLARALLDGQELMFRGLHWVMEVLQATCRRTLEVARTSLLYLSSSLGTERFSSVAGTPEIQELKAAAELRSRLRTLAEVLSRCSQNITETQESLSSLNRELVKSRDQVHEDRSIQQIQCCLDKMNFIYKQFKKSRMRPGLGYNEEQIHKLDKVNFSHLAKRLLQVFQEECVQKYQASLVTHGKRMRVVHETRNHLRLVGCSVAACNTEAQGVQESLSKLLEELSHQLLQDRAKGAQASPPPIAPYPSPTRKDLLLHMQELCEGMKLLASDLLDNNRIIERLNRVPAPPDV

[7] = target: Cyclin-dependent kinase 18 (Homo sapiens) (UniProt Q07002); test: Inhibition of PCTK3 (unknown origin) at 1 uM by Ambit Kinomescan binding assay relative to control
Method in brief: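 In vitro ATP-site competition binding assay against a panel of over 420 kinases (KinomeScan), with compound tested at 10 or 1 μM.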

Serine/threonine-protein kinase ATR (Homo sapiens), sequence (Q13535 whole entry, looked up): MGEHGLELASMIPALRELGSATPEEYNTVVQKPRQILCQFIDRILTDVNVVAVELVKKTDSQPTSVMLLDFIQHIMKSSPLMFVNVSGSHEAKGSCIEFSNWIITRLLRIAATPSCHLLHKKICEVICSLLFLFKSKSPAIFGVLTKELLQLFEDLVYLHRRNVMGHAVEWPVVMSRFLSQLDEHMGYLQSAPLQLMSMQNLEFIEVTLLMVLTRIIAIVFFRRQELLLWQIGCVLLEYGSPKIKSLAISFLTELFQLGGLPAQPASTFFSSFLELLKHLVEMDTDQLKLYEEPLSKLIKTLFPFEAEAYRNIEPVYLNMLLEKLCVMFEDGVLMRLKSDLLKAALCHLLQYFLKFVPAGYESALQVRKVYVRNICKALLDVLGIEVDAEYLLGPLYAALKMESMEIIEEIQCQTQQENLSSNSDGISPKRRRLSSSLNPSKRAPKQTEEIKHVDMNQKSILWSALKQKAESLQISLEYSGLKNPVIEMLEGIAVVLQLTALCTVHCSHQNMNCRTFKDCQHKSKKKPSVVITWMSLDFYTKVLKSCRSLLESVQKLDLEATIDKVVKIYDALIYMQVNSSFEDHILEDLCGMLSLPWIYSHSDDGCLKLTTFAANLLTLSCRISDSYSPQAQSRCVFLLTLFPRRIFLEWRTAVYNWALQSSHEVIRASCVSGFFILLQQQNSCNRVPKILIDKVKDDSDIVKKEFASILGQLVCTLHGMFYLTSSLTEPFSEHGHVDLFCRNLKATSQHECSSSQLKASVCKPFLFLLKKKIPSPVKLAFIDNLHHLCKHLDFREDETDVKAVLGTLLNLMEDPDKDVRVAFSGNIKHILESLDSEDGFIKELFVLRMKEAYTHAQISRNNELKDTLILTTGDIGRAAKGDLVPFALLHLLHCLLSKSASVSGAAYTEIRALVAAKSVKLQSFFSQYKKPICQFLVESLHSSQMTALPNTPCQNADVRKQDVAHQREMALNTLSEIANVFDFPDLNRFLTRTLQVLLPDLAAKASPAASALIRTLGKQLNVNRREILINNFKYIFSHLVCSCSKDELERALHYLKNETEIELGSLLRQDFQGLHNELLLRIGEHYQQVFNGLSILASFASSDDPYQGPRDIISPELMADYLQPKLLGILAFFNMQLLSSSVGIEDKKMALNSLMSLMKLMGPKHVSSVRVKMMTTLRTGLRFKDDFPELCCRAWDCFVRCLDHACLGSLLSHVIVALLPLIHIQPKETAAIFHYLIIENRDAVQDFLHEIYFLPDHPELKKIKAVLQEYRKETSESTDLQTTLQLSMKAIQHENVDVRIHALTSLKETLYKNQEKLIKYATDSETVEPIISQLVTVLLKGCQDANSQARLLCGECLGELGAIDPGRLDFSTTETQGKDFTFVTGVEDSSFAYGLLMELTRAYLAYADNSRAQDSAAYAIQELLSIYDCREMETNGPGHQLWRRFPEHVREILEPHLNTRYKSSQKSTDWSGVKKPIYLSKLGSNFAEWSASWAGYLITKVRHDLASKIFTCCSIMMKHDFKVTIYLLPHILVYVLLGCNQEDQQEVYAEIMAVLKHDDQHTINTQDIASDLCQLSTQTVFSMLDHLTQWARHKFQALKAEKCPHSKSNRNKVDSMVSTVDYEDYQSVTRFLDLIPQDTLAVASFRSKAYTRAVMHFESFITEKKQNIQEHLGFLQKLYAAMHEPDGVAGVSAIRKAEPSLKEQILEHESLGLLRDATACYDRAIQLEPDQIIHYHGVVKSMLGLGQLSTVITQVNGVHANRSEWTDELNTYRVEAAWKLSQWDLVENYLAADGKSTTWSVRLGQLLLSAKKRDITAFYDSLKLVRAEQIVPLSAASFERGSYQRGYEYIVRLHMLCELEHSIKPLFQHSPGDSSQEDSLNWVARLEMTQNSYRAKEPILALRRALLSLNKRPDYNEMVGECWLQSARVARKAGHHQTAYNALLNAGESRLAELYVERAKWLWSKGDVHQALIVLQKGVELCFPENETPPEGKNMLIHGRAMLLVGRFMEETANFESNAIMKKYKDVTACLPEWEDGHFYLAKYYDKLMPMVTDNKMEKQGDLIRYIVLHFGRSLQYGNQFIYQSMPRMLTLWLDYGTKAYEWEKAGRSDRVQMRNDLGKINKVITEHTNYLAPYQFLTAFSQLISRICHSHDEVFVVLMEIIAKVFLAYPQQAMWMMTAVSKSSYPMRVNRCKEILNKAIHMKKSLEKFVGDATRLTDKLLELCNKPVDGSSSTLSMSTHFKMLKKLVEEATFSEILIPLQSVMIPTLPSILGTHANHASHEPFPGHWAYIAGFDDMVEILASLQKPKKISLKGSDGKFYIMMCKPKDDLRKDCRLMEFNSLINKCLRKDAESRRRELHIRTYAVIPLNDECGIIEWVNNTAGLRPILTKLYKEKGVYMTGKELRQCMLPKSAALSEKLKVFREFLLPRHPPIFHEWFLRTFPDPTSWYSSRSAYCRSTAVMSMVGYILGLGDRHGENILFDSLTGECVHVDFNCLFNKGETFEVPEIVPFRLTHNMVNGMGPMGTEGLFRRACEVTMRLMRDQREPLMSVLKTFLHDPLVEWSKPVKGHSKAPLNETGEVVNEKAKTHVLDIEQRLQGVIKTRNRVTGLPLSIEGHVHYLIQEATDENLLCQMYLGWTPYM
Interferon-induced, double-stranded RNA-activated protein kinase (Homo sapiens), sequence (P19525 whole entry): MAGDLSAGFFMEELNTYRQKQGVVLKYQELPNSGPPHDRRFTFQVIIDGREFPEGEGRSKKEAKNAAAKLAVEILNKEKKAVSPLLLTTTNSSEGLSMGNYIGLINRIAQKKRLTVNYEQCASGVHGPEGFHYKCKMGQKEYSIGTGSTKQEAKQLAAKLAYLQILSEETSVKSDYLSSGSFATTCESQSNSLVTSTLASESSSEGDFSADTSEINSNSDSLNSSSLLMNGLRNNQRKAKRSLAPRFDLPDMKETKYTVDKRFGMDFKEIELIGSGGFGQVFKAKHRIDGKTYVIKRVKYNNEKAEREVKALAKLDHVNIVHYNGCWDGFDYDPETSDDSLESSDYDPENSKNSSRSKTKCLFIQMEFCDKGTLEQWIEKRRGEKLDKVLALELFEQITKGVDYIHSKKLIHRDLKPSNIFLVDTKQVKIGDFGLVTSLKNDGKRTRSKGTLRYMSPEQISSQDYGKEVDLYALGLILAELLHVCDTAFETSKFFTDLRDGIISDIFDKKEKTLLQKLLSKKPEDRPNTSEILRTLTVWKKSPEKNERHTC
Cyclin-dependent kinase 18 (Homo sapiens), sequence (Q07002 whole entry): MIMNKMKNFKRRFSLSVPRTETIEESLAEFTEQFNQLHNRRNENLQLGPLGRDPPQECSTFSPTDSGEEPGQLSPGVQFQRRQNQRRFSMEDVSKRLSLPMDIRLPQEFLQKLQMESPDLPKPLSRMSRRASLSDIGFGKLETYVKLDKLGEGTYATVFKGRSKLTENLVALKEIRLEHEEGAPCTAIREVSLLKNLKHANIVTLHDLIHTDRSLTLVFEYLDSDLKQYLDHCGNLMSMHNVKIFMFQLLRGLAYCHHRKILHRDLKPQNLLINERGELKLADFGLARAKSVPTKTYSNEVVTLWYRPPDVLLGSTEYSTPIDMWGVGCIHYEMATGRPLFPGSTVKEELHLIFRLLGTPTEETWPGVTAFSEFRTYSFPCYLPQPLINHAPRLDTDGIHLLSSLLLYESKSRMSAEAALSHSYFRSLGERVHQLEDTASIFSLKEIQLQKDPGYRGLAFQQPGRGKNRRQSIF

What does the source list for CNc1cc(Oc2cc(C(=O)Nc3cc(N4CCN(C)CC4)cc(C(F)(F)F)c3)ccc2C)ncn1?
inhibition [1]: -3.6%; inhibition [2]: 5.1%; inhibition [3]: 0.4%; inhibition [4]: -0.1%

CCN1CCN(Cc2ccc(NC(=O)c3ccc(C)c(Oc4ccnc5[nH]ccc45)c3)cc2C(F)(F)F)CC1 was tested. Which inhibition [5] did it give?
The inhibition was -7.1%.

Which results are given for CCN1CCN(Cc2ccc(NC(=O)c3ccc(C)c(/C=C/c4cnc5[nH]ccc5c4OC)c3)cc2C(F)(F)F)CC1?
residual activity [6]: 100%; inhibition [7]: 84%
